Legend:
[1] = target: T1, Cannabinoid receptor 2 (Homo sapiens, UniProt P34972); experiment: Binding affinity to CB2 receptor
[2] = target: Cannabinoid receptor 1 (Homo sapiens, UniProt P21554); experiment: Binding affinity to CB1 receptor
[3] = Selectivity ratio of IC50 for CB1 receptor in Sprague-Dawley rat brain membranes to IC50 for human CB2 receptor; format: cell membranes; details: Membrane
[4] = target: T1, Cannabinoid receptor 2; experiment: Displacement of [3H]CP-55940 from human CB2 receptor expressed in CHO cells after 1 hr by liquid scintillation spectrophotometry; format: cell-based
[5] = target: Cannabinoid receptor 1 (Rattus norvegicus, UniProt P20272); experiment: Displacement of [3H]CP-55940 from CB1 receptor in Sprague-Dawley rat brain membranes after 1 hr by liquid scintillation spectrophotometry; format: cell membranes, Membrane
Method in brief: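 Membranes from whole rat brain (CB1) or human CB2-expressing CHO cells (CB2) were incubated 1 hr at 30°C with 1 nM [3H]CP-55,940 and six competitor concentrations (0.1 nM–10 μM). Buffer contained 5 mg/ml BSA, ethanol ≤0.4%. Nonspecific binding was defined with 1 μM CP-55,940. Separation on polyethyleneimine-treated GF/B filters, then scintillation counting. IC50 from log-linear regression, Ki via Cheng-Prusoff; triplicate, 3–6 repeats.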

[6] = target: T1, Cannabinoid receptor 2; experiment: Agonist activity at human CB2 receptor expressed in CHO cells assessed as stimulation of [35S]GTPgammaS binding after 1.5 hrs by liquid scintillation spectrophotometry relative to CP-55940; format: functional, cell-based
Method in brief: (§1)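 Membranes from CB2-CHO cells grown in DMEM/Ham F-12 with G418 and 5% fetal calf serum. Reactions used 10 μg membrane protein with 10 μM GDP, 0.1 nM radiolabelled GTPγS, 1 mg/mL BSA and varied drug concentrations in NaCl/EGTA Tris buffer pH 7.4, for 1.5 hr at 30°C. Nonspecific binding (unlabeled GTPγS) subtracted; filtration, scintillation counting. Nonlinear regression; Emax relative to 3 μM CP-55,940; mean ± SEM, ≥3 experiments in triplicate.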

[7] = target: T1, Cannabinoid receptor 2; experiment: Agonist activity at human CB2 receptor expressed in CHO cells assessed as stimulation of [35S]GTPgammaS binding after 1.5 hrs by liquid scintillation spectrophotometry; format: functional, cell-based; method in brief: as §1

Sequence of Cannabinoid receptor 1 (Rattus norvegicus, UniProt P20272) (P20272 whole entry): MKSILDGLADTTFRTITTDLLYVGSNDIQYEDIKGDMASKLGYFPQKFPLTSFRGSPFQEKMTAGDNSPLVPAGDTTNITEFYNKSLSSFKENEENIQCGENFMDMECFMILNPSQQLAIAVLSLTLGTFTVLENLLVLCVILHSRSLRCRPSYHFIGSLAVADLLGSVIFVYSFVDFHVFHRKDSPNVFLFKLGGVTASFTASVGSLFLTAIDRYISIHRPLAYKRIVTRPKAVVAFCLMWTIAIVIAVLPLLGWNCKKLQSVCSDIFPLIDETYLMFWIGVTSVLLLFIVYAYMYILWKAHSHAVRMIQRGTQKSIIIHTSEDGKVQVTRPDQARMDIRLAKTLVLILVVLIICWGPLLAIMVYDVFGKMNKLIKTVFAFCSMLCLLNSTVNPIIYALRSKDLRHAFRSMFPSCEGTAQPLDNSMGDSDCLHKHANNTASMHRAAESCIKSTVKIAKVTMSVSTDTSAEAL
T1 sequence (P34972 whole entry): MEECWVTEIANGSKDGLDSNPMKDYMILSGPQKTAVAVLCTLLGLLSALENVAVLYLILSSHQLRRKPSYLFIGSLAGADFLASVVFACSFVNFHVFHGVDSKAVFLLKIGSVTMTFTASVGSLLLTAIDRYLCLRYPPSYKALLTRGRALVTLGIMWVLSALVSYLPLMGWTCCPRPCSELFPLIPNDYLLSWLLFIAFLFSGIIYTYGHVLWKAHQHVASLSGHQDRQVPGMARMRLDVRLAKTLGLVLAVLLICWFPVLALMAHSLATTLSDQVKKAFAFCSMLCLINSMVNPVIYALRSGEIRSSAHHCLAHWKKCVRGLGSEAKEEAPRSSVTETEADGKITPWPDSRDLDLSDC
Sequence of Cannabinoid receptor 1 (Homo sapiens, UniProt P21554) (P21554 whole entry): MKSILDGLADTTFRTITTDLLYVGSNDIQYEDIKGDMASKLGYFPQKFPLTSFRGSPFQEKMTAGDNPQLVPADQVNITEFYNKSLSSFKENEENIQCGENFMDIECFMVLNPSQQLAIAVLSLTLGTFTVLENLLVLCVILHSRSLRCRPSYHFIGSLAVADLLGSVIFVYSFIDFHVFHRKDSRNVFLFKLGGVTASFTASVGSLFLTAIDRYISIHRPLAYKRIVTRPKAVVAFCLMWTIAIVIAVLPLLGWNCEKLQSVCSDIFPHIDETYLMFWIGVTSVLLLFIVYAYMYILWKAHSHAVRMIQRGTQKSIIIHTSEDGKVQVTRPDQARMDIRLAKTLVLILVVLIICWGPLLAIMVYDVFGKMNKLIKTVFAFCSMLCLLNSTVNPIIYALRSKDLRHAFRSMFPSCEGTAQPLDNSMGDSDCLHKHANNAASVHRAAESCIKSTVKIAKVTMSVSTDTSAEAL

| SMILES | Ki [1] [nM] | Ki [2] [nM] | Ratio Ki [3] | Ki [4] [nM] | Ki [5] [nM] | Emax [6] [%] | EC50 [7] [nM] |
| --- | --- | --- | --- | --- | --- | --- | --- |
| CCCCCCC(C)(C)c1ccc2c(c1)OC(C)(C)[C@@H]1CC=C(CO)C[C@@H]21 | 0.032 | 1.2 |  |  |  |  |  |
| CCCCCCC(C)(C)c1ccc2c(c1)OC(C)(C)[C@@H]1CC=C(C)C[C@@H]21 | 2.9 | 23 |  |  |  |  |  |
| CCCCC(C)(C)c1cc(Br)c2c(c1)OC(C)(C)[C@@H]1CC=C(C)C[C@@H]21 |  |  | 16 | 71 | 1140 |  |  |
| CCCC(C)(C)c1cc(Br)c2c(c1)OC(C)(C)[C@@H]1CC=C(C)C[C@@H]21 |  |  | 38 | 265 | > 10000 |  |  |
| CCCCCc1cc(Br)c2c(c1)OC(C)(C)[C@@H]1CC=C(C)C[C@@H]21 |  |  | 18 | 555 | > 10000 |  |  |
| CCCCCCC(C)(C)c1cc(Br)c2c(c1)OC(C)(C)[C@@H]1CC=C(C)C[C@@H]21 |  |  | 27 | 34 | 562 | 91 | 15 |
| CCCCCC(C)(C)c1cc(Br)c2c(c1)OC(C)(C)[C@@H]1CC=C(C)C[C@@H]21 |  |  | 52 | 28 | 1440 | 92.3 | 28.6 |
| CCCC(C)(C)c1ccc2c(c1)OC(C)(C)[C@@H]1CC=C(C)C[C@@H]21 |  |  | 294 |  | 677 | 112 | 4 |

Source: ChEMBL document CHEMBL1275360, “1-Bromo-3-(1',1'-dimethylalkyl)-1-deoxy-Δ(8)-tetrahydrocannabinols: New selective ligands for the cannabinoid CB(2) receptor” (Bioorg Med Chem, 2010)
